Assay outcomes as filed in PubChem BioAssay.
OXTR potentiate: potentiators of human oxytocin receptor; 320,000 tested, 0.061% active; CHO-OTR cells, Fluo-8 calcium fluorescence, potentiator mode; 0% = oxytocin EC15, 100% = EC100; activation, % at 3 µM; P30559;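 active = activation above that plate's cutoff, the mean activation of tested compounds plus 3 SD, cut at about 6.6% in these data, passing the limit was not always enough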;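 note: 100% uses oxytocin at 75 nM as the full agonist control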
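Material: CHO-OTR cells, human receptor; compound dosing: single dose, 3.0 µM nominal final compound concentration; schedule: 6 min compound pre-incubation at room temperature, 100 s kinetic read; measured by: kinetic Fluo-8 calcium fluorescence; read-out basis: % activation vs EC15 and EC100 oxytocin; controls: EC15 oxytocin alone as 0%, 75 nM oxytocin as 100%; replicates: singlicate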
OXTR agonist: activates the human oxytocin receptor. 320,000 tested, 0.32% active. activation, % at 3 µM. CHO-OTR cells, Fluo-8 calcium fluorescence; normalized: DMSO 0%, oxytocin 100%. P30559;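 active = activation above the mean of all tested compounds plus 3 SD, cutoff set per screening run, cut at about 20% in these data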;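 note: peak over basal fluorescence ratio from a 100 s FLIPR kinetic read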
zfTRPN1 agonist: activates the zebrafish TRPN1 channel; HEK293 zebrafish TRPN1-YFP, Fluo-8 calcium fluorescence; 100% = response to 87 µM carbachol; activation, % at 3 µM; 220,000 tested, 0.18% active;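 active = activation above its plate's cutoff, the mean activation of test wells on that plate plus 3 SD, cut at about 19% in these data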;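 note: 0% = DMSO alone and 100% = 87 µM carbachol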
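Control set: carbachol 87 µM as high control, DMSO as low control; system: HEK293 stable line with zebrafish TRPN1-YFP; read-out: % activation versus carbachol response; detection: intracellular calcium fluorescence with Fluo-8; doses: single test compound dose, 3 µM nominal, 0.3% DMSO; schedule: dye 1 h 37 °C plus 30 min RT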
V1R ag counter: activates human V1a receptor in oxytocin agonist counter-screen; P37288; CHO-V1R cells, Fluo-8 calcium fluorescence, agonist mode; 0% DMSO, 100% 3 nM vasopressin; activation, % at 3 µM; 320,000 tested, 0.25% active;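 active = activation above the mean activation of all tested compounds plus 3 SD, per screening run, cut at about 20% in these data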;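 note: signal is peak over basal fluorescence ratio across a 100 second FLIPR read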
Target sequence (P37288 whole entry, looked up): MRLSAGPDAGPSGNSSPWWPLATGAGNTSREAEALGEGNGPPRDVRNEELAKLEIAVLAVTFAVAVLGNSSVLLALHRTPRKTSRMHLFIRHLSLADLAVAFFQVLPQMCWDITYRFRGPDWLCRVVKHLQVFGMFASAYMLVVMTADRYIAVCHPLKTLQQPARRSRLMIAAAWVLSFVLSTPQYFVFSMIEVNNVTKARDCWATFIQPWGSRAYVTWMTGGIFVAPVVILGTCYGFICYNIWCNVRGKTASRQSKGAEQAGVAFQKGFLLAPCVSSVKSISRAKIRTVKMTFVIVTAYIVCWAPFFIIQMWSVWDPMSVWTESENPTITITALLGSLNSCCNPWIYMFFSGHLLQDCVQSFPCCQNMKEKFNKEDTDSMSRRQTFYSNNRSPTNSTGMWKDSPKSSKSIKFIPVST
TRPML3 ag: agonists of human TRPML3 channel. Q8TDD5. HEK293 TRPML3-YFP, Fluo-8 calcium fluorescence; 100% = the carbachol control signal. activation, % at 3 µM. 220,000 tested, 0.29% active;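 active = activation above its plate's cutoff, the mean activation of the plate's test wells plus 3 SD, cut at about 12% in these data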;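 note: 0% = DMSO only wells and 100% = carbachol wells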
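Material: HEK293 cells stably carrying human TRPML3-YFP; compound dosing: single dose, 3 µM final nominal compound, 0.3% DMSO final; incubation: 1-h 37 °C dye load, 5-s basal, 120-s post-compound reads; technique: Fluo-8 intracellular calcium fluorescence, excitation 470-495 nm, emission 515-575 nm; read-out basis: percent activation from peak-to-basal fluorescence ratio, scaled between DMSO and carbachol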
The depositor's hits bear a star; · = no result given. Shown are actives, neighbours in structure and some others; about 0.58% of the full set was active somewhere.

SMILES	OXTR potentiate	OXTR agonist	zfTRPN1 agonist	V1R ag counter	TRPML3 ag
CC[n+]1ccccc1/C=C1\Sc2ccc(C)cc2N1C	-18	0	·	0	·
Cc1ccc(NS(=O)(=O)c2ccc(C(=O)N3CCCCCCC3)cc2)cc1	-14	8	·	15	·
Cc1cc2c(cc1S(=O)(=O)CCC(=O)NC1CCCCC1C)OCC(=O)N2 (stereo unspecified)	-1	1	·	2	·
C[C@H]1CN([C@@H](C)CO)C(=O)c2cccc(NC(=O)C3CC3)c2O[C@H]1CN(C)S(=O)(=O)c1ccccc1	-4	1	·	1	·
CC(=O)Nc1ccc(S(=O)(=O)N(C)CC(=O)N/N=C/c2cccs2)cc1	-8	0	·	0	·
CCN(CC)c1ccc(/C=C2\SC(=O)N(C(C)C)C2=O)o1	10	0	40*	0	9
COc1ccc2c(n1)Sc1nc3ccccc3nc1N2	-21	86*	57*	56*	29*
Cc1cccc(C)c1NC(=O)C(=O)NCCOc1ccc(Cl)cc1	-22	22*	4	19	1
Oc1ccc(Cl)cc1CNCc1ccc(F)c(F)c1	-16	18	·	15	·
CC1=NN2C(=N)/C(=C\c3cc(C)n(-c4ccccc4)c3C)C(=O)N=C2S1	-11	0	1	0	1
COc1cc(/C=C2\SC(=S)N(NS(=O)(=O)c3ccccc3)C2=O)ccc1O	-8	24*	25*	41*	17*
O=C(O)c1ccc(OCC(O)Cn2c3ccccc3c3ccccc32)cc1 (stereo unspecified)	-8	22*	1	44*	1
CCn1c(=O)c(C(=O)CN(C)CC(=O)Nc2cccc(F)c2)c(N)n(Cc2ccccc2)c1=O	-8	2	·	2	·
Cc1cc(/C=C2\C(=N)N3N=C(c4ccco4)SC3=NC2=O)c(C)n1Cc1ccccc1	-17	36*	6	54*	0
CN1CCC(N(C)S(=O)(=O)c2ccc(NC(=O)COc3ccc(Cl)cc3)cc2)CC1	-10	25*	·	24*	·
O=C(NCc1ccco1)c1cccc2c1C(=O)c1ccc(N3CCC(Cc4ccccc4)CC3)cc1S2(=O)=O	-10	15	·	13	·
CN(C)C=Nc1nonc1-c1ccccc1	-1	0	1	0	0
COc1ccc(C)cc1NC(=O)c1ccccc1NS(=O)(=O)c1ccc(Cl)s1	-16	13	22*	8	14*
COc1cc(/C=C2/SC(=S)N(CC3CCCO3)C2=O)ccc1O (stereo unspecified)	-16	48*	37*	32*	34*
Cc1noc(C)c1S(=O)(=O)N(C)C[C@H]1Oc2c(cccc2N(C)C)C(=O)N([C@H](C)CO)C[C@@H]1C	3	0	·	0	·
Cc1n[nH]c(C)c1N1C(=O)c2cccc3c(N4CCCCCC4)ccc(c23)C1=O	-24	146*	125*	150*	86*
CC1(C)Cc2cccc(Oc3ccc(S(=O)(=O)N4CCCC4)cn3)c2O1	-9	-2	-1	-1	2
CC1=NN(c2ccccc2)C(=O)/C1=C\C=C1\N(C)c2ccccc2C1(C)C	-13	31*	15	36*	5
COc1cc(/C=C2\SC(=S)N(NC(=O)c3ccc(O)c(OC)c3)C2=O)ccc1O	-26	37*	·	29*	·
Cc1ccc(C(=O)NC(=S)NNC(=O)c2ccccc2)cc1	-23	82*	·	89*	·
SMILES	OXTR potentiate	OXTR agonist	zfTRPN1 agonist	V1R ag counter	TRPML3 ag
COc1ccc(NC(=O)CCN2CCN(S(=O)(=O)c3ccc(F)cc3)CC2)cc1	4	-1	·	1	·
COc1cc2nc(/C=C/c3ccc(N(C)C)cc3)sc2cc1SC	-11	21*	8	17	7
Cc1ccc(C)c(Cn2nnc(C(=O)Nc3ccc4c(c3)OCCO4)c2N)c1	-21	39*	·	29*	·
Cc1sc2ncnc(N3CCCC(C)C3)c2c1C (stereo unspecified)	2	-1	0	1	0
Cc1cc(C)nc(/N=C(\N)Nc2ccc(OCCC(C)C)cc2)n1	-25	50*	·	48*	·
O=C(NNC(=O)c1ccc[nH]1)c1cccc(C(F)(F)F)c1	-7	-1	·	-1	·
Cc1ccc2c(c1)N(C(=O)CCC(=O)NCCCN1CCC(Cc3ccccc3)CC1)CCO2	-9	0	·	0	·
CC1(C)CC[C@]2(C(=O)O)CC[C@]3(C)C(=CC[C@@H]4[C@@]5(C)CC[C@H](O[C@@H]6O[C@H](C(=O)O)[C@@H](O)[C@H](O[C@@H]7OC[C@H](O)[C@H](O)[C@H]7O)[C@H]6O)C(C)(C)[C@@H]5CC[C@]43C)[C@@H]2C1	-13	56*	·	108*	·
O=C(NC1CCCC1)c1sc(=S)n2c1[nH]c(=O)c1ccccc12	-16	10	2	8	0
CCN1CCN(C(=O)C2CCN(C(=O)Nc3ccccc3)CC2)CC1	1	1	·	0	·
Cc1ccc(SCC(=O)O/N=C(\N)c2cccc([N+](=O)[O-])c2)cc1	5	-1	0	0	0
O=C(CSc1ccccc1F)NC(=O)c1ccccc1Br	0	0	·	1	·
N#CC1(NC(=O)CSc2nc3ccccc3o2)CCCCC1	3	2	·	2	·
COc1ccc(N=Nc2nc3cc(Br)c(Br)cc3n2C)c(OC)c1	-7	10	25*	7	20*
COc1cc(/C=C2\SC(=S)N(c3cccnc3)C2=O)ccc1O	-10	24*	21*	26*	6
CC1Cc2ccccc2N1C(=O)C(C)n1cc(C(F)(F)F)cc(Cl)c1=O (stereo unspecified)	4	-1	·	-1	·
Cc1ccccc1C(=O)NNC(=S)NC(=O)c1ccccc1	-9	53*	9	40*	8
COc1ccc(C(=O)NNC(=S)NC(=O)c2cc(-c3ccccc3)nc3ccccc23)cc1	-21	35*	22*	28*	7
COc1cc(=O)[nH]c(SC(C)C(=O)Nc2cc(C)on2)n1 (stereo unspecified)	-4	0	·	-1	·
Cc1ccc(CSC(Nc2ccc(F)cc2)=C(C#N)C#N)cc1	-6	9	25*	9	15*
O=C1NCC(c2ccccc2)C1C(=O)N/N=C\c1ccc(-c2ccc(Cl)c(Cl)c2)o1 (stereo unspecified)	-5	0	-1	1	-1
CC1CCCCC1NCC(=O)NCc1ccc(F)cc1 (stereo unspecified)	-3	0	2	-1	0
CC1(C)CCN2CCC(C)(C)c3c(O)ccc1c32	-11	25*	·	28*	·
CCN1C(=O)c2cccc3c(N)ccc(c23)C1=O	-10	77*	·	104*	·
N#CNC(=Nc1cccc(F)c1)SCc1cccc(F)c1	-10	9	16	10	13*
O=C(NNC(=S)NC(=O)c1ccc(Br)cc1)c1ccc([N+](=O)[O-])cc1	-26	64*	·	63*	·
COc1ccc(S(=O)(=O)NN(C)C)cc1N(C)S(=O)(=O)c1ccc(Cl)cc1	-5	0	1	0	0
